In brackets after ≈: the same amount, converted by molar mass.
Legend:
Assay type in all cases: functional
Micrococcus luteus = test: Antibacterial activity against Micrococcus luteus ATCC 9341 after 20 hrs by MTT assay; settings: ATCC 9341, 20 h
Outline: (§1)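 Overnight cultures in nutrient broth at 37 °C, diluted to ca. 10⁵ cells/mL in fresh medium. Compounds from 1 mg/mL MeOH stocks dried in wells, redissolved in DMSO plus broth and culture, then twofold serial dilutions in bacterial suspension. Plates held 20 h at 37 °C in moist atmosphere; 0.25% aqueous MTT added, 4 h further incubation; living bacteria seen as violet turbidity.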

Bacillus cereus = test: Antibacterial activity against Bacillus cereus ATCC 10702 after 20 hrs by MTT assay; settings: ATCC 10702, 20 h; outline: as §1
Staphylococcus aureus = test: Antibacterial activity against Staphylococcus aureus ATCC 25923 after 20 hrs by MTT assay; settings: ATCC 25923, 20 h; outline: as §1
[1] = tested on: Staphylococcus epidermidis; test: Antibacterial activity against Staphylococcus epidermidis ATCC 12228 after 20 hrs by MTT assay; settings: ATCC 12228, 20 h; outline: as §1

Compound	MIC (Micrococcus luteus) [µg/mL]	MIC (Bacillus cereus) [µg/mL]	MIC (Staphylococcus aureus) [µg/mL]	MIC [1] [µg/mL]
COc1cc(/C=C/C(=O)OC[C@H]2O[C@@H](Oc3c(-c4ccc(O)cc4)oc4cc(O)cc(O)c4c3=O)[C@H](O)[C@@H](OC(=O)/C=C/c3ccc(O)cc3)[C@@H]2O)ccc1O	> 256	> 256	> 256	> 256
O=C(N[C@H](CO)[C@H](O)c1ccc([N+](=O)[O-])cc1)C(Cl)Cl [CHLORAMPHENICOL]	2 (≈ 6.19 µM)	2 (≈ 6.19 µM)	4 (≈ 12.4 µM)	4 (≈ 12.4 µM)
COc1cc(C(O)C(CO)Oc2ccc(/C=C/C(=O)OC[C@H]3O[C@@H](Oc4c(-c5ccc(O)cc5)oc5cc(O)cc(O)c5c4=O)[C@H](O)[C@@H](OC(=O)/C=C/c4ccc(O)cc4)[C@@H]3O)cc2OC)ccc1O (some centres not stated) [STENOPALUSTROSIDE E]	> 256	> 256	> 256	> 256
O=C(/C=C/c1ccc(O)cc1)OC[C@H]1O[C@@H](Oc2c(-c3ccc(O)cc3)oc3cc(O)cc(O)c3c2=O)[C@H](O)[C@@H](O)[C@@H]1O [TILIROSIDE]	> 256	> 256	> 256	> 256

Other lines, results leading:

MIC (Micrococcus luteus) [µg/mL]	MIC (Bacillus cereus) [µg/mL]	MIC (Staphylococcus aureus) [µg/mL]	MIC [1] [µg/mL]	Compound
> 256	> 256	> 256	> 256	O=C(/C=C/c1ccc(O)cc1)OC[C@H]1O[C@@H](Oc2c(-c3ccc(O)cc3)oc3cc(O)cc(O)c3c2=O)[C@H](O)[C@@H](OC(=O)/C=C/c2ccc(O)cc2)[C@@H]1O
> 256	> 256	> 256	> 256	O=C(/C=C/c1ccc(O)cc1)O[C@@H]1[C@@H](O)[C@H](Oc2c(-c3ccc(O)cc3)oc3cc(O)cc(O)c3c2=O)O[C@H](CO)[C@H]1O
8 (≈ 10.8 µM)	4 (≈ 5.4 µM)	16 (≈ 21.6 µM)	2 (≈ 2.7 µM)	O=C(/C=C\c1ccc(O)cc1)OC[C@H]1O[C@@H](Oc2c(-c3ccc(O)cc3)oc3cc(O)cc(O)c3c2=O)[C@H](O)[C@@H](OC(=O)/C=C\c2ccc(O)cc2)[C@@H]1O [STENOPALUSTROSIDE A]
16 (≈ 20.8 µM)	8 (≈ 10.4 µM)	32 (≈ 41.5 µM)	64 (≈ 83 µM)	COc1cc(/C=C/C(=O)OC[C@H]2O[C@@H](Oc3c(-c4ccc(O)cc4)oc4cc(O)cc(O)c4c3=O)[C@H](O)[C@@H](OC(=O)/C=C\c3ccc(O)cc3)[C@@H]2O)ccc1O [STENOPALUSTROSIDE B]

Source: ChEMBL document CHEMBL1157987, “Acylated flavonol glycosides from leaves of Stenochlaena palustris” (1999)
